From ChEMBL document CHEMBL4014327 (J Med Chem, 2017)
≈ marks a conversion by molar mass, not a printed value.

Experiments:
[1] = Apparent intrinsic clearance in human liver microsomes; type: ADME, microsome; conditions: read-out: CLH(app)
[2] = Apparent permeability in RRCK cells from apical to basolateral side; type: ADME, cell-based, Canis lupus familiaris, MDCKII-LE; conditions: dog, MDCK
How it was run: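 RRCK cell monolayer permeability assay; apparent permeability reported in cm/s.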

[3] = Lipophilicity, log D of compound; type: physicochemical; conditions: octanol/water
CYP1A2 = CYP1A2 (Homo sapiens, UniProt P05177); test: Inhibition of CYP1A2 in human liver microsomes at 3 uM; type: ADME
CYP2C8 = CYP2C8 (Homo sapiens, UniProt P10632); test: Inhibition of CYP2C8 in human liver microsomes at 3 uM; type: ADME
CYP3A4 = CYP3A4 (Homo sapiens, UniProt P08684); test: Inhibition of CYP3A4 in human liver microsomes at 3 uM; type: ADME
[4] = Solubility of compound in simulated fasted state intestinal fluid at pH 6.5; type: physicochemical
How it was run: (§1)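 Solubility of crystalline material measured in phosphate-buffered saline pH 6.7, unbuffered water pH 8.1 and simulated fasted-state intestinal fluid pH 6.5, reported in μg/mL.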

[5] = Solubility of compound in water at pH 8.1; type: physicochemical; how it was run: as §1
[6] = Half life in Beagle dog at 1 mg/kg, iv administered as single dose; type: ADME, organism-based, Canis lupus familiaris; conditions: in vivo
[7] = Half life in Beagle dog at 5 mg/kg, po administered as single dose; type: ADME, organism-based, Canis lupus familiaris; conditions: in vivo
[8] = Half life in cynomolgus monkey at 5 mg/kg, po administered as single dose; type: ADME, organism-based, Macaca fascicularis; conditions: in vivo
Rattus norvegicus [9] = test: Plasma clearance in Wistar Han rat at 1 mg/kg, iv administered as single dose; type: ADME, organism-based; conditions: in vivo
[10] = Volume of distribution at steady state in cynomolgus monkey at 1 mg/kg, iv administered as single dose; type: ADME, organism-based, Macaca fascicularis; conditions: in vivo, read-out: Vdss
How it was run: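 Single-dose pharmacokinetic study in male animals, with iv and separate oral administration. Steady-state volume of distribution was derived from plasma concentrations after the iv dose.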

[11] = Oral bioavailability in Wistar Han rat at 5 mg/kg administered as single dose; type: ADME, organism-based; conditions: in vivo
[12] = molecular target: T1, Interleukin-1 receptor-associated kinase 4 (Homo sapiens) (UniProt Q9NWZ3); test: Inhibition of recombinant human full length His-tagged IRAK4 expressed in baculovirus at 200 nM
T1 sequence (whole entry): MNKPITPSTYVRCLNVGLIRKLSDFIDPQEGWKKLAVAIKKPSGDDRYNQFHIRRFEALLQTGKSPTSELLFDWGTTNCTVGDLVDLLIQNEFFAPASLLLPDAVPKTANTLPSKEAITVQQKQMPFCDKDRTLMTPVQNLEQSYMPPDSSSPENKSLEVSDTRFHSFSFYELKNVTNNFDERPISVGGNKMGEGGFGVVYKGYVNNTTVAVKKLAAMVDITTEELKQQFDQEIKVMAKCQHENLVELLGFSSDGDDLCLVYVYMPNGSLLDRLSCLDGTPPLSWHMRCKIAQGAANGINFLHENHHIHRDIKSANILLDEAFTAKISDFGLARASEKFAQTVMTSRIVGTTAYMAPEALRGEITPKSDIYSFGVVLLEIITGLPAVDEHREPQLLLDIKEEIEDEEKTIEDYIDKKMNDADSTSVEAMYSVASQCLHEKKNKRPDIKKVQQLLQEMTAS

[13] = molecular target: Leucine-rich repeat serine/threonine-protein kinase 2 (Homo sapiens) (UniProt Q5S007); test: Inhibition of recombinant human GST-tagged LRRK2 expressed in baculovirus at 200 nM
[14] = molecular target: Casein kinase I isoform gamma-1 (Homo sapiens) (UniProt Q9HCP0); test: Inhibition of recombinant human full length GST-tagged CK1gamma1 expressed in baculovirus at 200 nM
[15] = molecular target: T1, Interleukin-1 receptor-associated kinase 4 (Homo sapiens); test: Inhibition of IRAK4 in human THP1 cell lysate at 200 nM
[16] = molecular target: Interleukin-1 receptor-associated kinase 3 (Homo sapiens) (UniProt Q9Y616); test: Inhibition of IRAK3 in human THP1 cell lysate at 200 nM
[17] = molecular target: Phosphatidylinositol 5-phosphate 4-kinase type-2 gamma (Homo sapiens) (UniProt Q8TBX8); test: Inhibition of PIPK2C in human THP1 cell lysate at 200 nM
[18] = molecular target: Casein kinase I delta/epsilon (Homo sapiens) (UniProt P48730+P49674); test: Inhibition of CK1-delta/epsilon in human THP1 cell lysate at 200 nM
hERG (KCNH2) = hERG (KCNH2) (Homo sapiens, UniProt Q12809); test: Inhibition of human ERG at 100 uM by voltage clamp assay
How it was run: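 hERG current measured by voltage clamp, test compound at 100 μM; percent current inhibition.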

Cytochrome P450 2B6 = Cytochrome P450 2B6 (Homo sapiens, UniProt P20813); test: Time dependent inhibition of CYP2B6 in human liver microsomes at 100 uM; type: ADME
How it was run: (§2)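 Time-dependent inhibition assessed in pooled human liver microsomes with probe substrates, test compound at 100 μM.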

Cytochrome P450 2C8 = Cytochrome P450 2C8 (Homo sapiens, UniProt P10632); test: Time dependent inhibition of CYP2C8 in human liver microsomes at 100 uM; type: ADME; how it was run: as §2
Cytochrome P450 2C19 = Cytochrome P450 2C19 (Homo sapiens, UniProt P33261); test: Time dependent inhibition of CYP2C19 in human liver microsomes at 100 uM; type: ADME; how it was run: as §2
Rattus norvegicus [19] = test: Inhibition of LPS induced TNFalpha secretion in Sprague-Dawley rat assessed as decrease in TNFalpha level in serum at 0.3 mg/kg, po pretreated for 1 hr followed by LPS challenge measured after 1.5 hrs relative to control; type: functional
How it was run: (§3)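 Male Sprague-Dawley rats, 6-8 weeks old, n = 6-9 per group. Test article was given orally at 0.3, 1, 3 or 30 mg/kg as a solution or suspension in 0.5% methylcellulose and 2% Tween 80 in water; controls received vehicle alone. Ultrapure LPS (0.01 mg/kg) was given iv 1 h later. Blood was drawn 1.5 h after challenge, and serum TNF was measured by MSD.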

Rattus norvegicus [20] = test: Inhibition of LPS induced TNFalpha secretion in Sprague-Dawley rat assessed as decrease in TNFalpha level in serum at 1 mg/kg, po pretreated for 1 hr followed by LPS challenge measured after 1.5 hrs relative to control; type: functional; how it was run: as §3
Rattus norvegicus [21] = test: Inhibition of LPS induced TNFalpha secretion in Sprague-Dawley rat assessed as decrease in TNFalpha level in serum at 3 mg/kg, po pretreated for 1 hr followed by LPS challenge measured after 1.5 hrs relative to control; type: functional; how it was run: as §3
Rattus norvegicus [22] = test: Inhibition of LPS induced TNFalpha secretion in po dosed Sprague-Dawley rat assessed as decrease in TNFalpha level in serum pretreated for 1 hr followed by LPS challenge measured after 1.5 hrs relative to control; type: functional, organism-based; how it was run: as §3
Plasma = test: Free plasma concentration in Sprague-Dawley rat LPS model at 1 mg/kg, po after 2.5 hrs; type: ADME, organism-based; conditions: in vivo
How it was run: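 Male Sprague−Dawley rats, 6−8 weeks old, n = 6−9 per group. Dosed orally at 0.3, 1, 3 or 30 mg/kg in 0.5% methylcellulose/2% Tween 80 in water. Ultrapure LPS 0.01 mg/kg iv given 1 h after dosing. Plasma exposure taken 2.5 h after oral dosing and reported as free concentration using fraction unbound in rat plasma.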

[23] = molecular target: Vascular endothelial growth factor receptor 2 (Homo sapiens, UniProt P35968); test: Inhibition of human recombinant VEGFR2 using CAGAGAIETDKEYYTVKD as substrate after 60 mins by Lance method
Vascular endothelial growth factor receptor 2, sequence (P35968 whole entry): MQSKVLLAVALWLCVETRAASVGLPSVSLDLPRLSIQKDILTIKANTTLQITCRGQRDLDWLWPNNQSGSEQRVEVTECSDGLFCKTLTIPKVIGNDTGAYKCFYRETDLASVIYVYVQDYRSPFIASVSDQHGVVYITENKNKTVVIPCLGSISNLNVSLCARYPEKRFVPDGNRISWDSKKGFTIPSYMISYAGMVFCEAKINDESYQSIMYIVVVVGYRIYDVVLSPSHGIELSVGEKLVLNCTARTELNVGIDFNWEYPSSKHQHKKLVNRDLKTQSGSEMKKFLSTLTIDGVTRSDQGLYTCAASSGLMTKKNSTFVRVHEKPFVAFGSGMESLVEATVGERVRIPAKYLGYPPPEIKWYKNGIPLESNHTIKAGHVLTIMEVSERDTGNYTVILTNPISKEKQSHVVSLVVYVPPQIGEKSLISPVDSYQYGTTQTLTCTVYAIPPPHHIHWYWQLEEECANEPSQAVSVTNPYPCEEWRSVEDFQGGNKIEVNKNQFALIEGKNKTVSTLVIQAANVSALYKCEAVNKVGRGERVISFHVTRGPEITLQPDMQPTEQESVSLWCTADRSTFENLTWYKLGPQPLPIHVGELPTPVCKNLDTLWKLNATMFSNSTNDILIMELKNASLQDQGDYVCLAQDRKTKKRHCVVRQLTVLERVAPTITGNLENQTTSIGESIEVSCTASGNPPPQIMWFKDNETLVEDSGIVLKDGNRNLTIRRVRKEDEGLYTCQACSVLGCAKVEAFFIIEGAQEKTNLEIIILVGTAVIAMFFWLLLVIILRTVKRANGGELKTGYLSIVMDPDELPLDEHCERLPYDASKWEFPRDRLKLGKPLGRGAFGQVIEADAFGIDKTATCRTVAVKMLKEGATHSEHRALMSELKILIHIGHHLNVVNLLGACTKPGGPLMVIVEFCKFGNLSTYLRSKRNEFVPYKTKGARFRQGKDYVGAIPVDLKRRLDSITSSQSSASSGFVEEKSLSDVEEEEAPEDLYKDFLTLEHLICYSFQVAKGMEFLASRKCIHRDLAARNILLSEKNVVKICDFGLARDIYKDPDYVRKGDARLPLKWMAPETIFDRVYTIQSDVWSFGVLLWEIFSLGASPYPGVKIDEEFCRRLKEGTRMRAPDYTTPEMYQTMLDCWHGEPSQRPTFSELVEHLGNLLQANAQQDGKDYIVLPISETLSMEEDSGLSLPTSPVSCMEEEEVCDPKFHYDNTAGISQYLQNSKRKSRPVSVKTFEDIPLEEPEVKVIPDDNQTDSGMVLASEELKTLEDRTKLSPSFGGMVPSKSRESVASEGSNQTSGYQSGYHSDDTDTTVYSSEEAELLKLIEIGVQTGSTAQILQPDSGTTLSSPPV

hERG (KCNH2), sequence (Q12809 whole entry): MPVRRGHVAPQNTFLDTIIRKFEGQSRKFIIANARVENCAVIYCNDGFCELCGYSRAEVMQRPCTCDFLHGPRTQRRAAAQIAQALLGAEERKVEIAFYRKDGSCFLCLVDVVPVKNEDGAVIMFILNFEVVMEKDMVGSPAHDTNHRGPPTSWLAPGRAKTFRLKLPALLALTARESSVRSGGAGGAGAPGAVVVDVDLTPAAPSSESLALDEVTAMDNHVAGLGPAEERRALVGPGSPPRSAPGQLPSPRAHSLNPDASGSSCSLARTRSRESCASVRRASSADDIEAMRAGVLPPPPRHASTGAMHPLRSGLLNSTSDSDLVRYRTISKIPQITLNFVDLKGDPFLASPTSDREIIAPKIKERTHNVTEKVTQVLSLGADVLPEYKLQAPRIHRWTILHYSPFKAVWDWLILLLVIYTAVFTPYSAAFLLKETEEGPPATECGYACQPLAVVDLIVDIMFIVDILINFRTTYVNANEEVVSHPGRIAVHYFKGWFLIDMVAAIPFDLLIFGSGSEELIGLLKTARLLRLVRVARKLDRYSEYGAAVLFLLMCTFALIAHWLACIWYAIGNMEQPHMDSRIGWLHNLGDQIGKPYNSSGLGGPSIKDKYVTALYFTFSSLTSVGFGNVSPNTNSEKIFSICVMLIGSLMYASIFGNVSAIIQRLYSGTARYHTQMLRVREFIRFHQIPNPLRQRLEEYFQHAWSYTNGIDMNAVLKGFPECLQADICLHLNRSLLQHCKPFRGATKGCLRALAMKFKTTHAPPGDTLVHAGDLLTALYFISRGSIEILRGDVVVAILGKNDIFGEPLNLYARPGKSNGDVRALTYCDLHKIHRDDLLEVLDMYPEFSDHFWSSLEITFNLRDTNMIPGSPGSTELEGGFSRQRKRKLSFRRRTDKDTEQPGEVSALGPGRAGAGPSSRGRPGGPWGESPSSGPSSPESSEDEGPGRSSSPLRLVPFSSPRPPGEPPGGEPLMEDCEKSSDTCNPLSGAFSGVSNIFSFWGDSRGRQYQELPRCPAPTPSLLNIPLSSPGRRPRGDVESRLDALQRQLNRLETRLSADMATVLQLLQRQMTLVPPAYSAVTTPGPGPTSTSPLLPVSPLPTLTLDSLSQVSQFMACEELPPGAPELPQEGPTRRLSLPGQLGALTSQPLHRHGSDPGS
CYP2C8, sequence (P10632 whole entry): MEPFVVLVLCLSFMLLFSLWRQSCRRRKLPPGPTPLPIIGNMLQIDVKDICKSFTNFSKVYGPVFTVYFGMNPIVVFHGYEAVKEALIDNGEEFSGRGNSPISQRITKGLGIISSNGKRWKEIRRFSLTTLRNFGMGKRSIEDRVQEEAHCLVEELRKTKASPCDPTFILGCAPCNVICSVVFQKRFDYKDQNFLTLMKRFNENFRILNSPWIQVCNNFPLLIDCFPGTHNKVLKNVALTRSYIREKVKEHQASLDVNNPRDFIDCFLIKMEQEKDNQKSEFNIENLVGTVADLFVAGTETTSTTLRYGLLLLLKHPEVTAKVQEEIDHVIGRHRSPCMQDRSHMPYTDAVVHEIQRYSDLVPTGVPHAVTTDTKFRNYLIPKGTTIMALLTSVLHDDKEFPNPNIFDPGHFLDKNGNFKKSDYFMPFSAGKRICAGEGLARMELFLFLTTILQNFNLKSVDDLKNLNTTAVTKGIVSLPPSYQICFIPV
Cytochrome P450 2C8, sequence (P10632 whole entry): as above
CYP3A4, sequence (P08684 whole entry): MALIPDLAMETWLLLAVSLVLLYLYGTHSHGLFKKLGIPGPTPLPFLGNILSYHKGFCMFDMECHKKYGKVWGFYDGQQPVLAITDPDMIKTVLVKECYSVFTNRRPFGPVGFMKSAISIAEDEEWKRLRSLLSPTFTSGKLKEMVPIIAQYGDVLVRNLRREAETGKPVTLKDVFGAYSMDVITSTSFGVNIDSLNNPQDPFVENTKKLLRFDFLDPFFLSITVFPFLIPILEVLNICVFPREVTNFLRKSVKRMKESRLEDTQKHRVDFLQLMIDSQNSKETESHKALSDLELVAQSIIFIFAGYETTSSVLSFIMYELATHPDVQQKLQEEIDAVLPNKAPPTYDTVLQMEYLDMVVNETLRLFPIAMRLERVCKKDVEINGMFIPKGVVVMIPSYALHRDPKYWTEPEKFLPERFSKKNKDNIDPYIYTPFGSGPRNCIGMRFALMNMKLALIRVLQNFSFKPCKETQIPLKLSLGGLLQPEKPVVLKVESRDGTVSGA
Interleukin-1 receptor-associated kinase 3 (Homo sapiens), sequence (Q9Y616 whole entry): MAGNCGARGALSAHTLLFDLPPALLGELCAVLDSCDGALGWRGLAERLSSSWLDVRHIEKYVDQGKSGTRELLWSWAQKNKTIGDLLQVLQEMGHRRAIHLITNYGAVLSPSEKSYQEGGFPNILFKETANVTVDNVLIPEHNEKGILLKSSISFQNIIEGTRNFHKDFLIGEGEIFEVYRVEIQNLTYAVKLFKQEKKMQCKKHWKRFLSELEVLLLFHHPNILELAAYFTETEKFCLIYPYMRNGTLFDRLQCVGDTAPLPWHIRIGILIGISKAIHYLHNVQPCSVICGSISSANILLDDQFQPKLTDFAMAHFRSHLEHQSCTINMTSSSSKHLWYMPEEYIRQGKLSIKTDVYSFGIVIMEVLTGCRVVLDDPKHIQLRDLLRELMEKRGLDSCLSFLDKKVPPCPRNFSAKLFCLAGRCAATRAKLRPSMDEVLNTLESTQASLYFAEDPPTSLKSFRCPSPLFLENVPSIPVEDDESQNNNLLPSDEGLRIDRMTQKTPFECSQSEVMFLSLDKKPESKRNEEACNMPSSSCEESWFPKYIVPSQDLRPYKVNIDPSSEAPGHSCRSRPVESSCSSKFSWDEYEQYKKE
Cytochrome P450 2B6, sequence (P20813 whole entry): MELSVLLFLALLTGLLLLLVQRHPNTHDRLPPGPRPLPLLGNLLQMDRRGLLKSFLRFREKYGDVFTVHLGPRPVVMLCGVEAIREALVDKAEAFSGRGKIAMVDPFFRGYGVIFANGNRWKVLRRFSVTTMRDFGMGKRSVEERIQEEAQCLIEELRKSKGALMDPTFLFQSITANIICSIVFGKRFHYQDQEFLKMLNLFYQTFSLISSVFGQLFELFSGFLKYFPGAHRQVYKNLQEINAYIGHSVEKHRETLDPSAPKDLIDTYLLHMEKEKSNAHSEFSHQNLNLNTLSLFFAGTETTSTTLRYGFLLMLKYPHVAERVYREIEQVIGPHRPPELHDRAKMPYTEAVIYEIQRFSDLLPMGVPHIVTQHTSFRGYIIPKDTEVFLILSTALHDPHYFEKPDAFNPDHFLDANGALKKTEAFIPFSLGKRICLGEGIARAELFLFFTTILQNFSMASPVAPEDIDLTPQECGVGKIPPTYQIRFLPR
Casein kinase I isoform gamma-1 (Homo sapiens), sequence (Q9HCP0 whole entry, looked up, canonical isoform): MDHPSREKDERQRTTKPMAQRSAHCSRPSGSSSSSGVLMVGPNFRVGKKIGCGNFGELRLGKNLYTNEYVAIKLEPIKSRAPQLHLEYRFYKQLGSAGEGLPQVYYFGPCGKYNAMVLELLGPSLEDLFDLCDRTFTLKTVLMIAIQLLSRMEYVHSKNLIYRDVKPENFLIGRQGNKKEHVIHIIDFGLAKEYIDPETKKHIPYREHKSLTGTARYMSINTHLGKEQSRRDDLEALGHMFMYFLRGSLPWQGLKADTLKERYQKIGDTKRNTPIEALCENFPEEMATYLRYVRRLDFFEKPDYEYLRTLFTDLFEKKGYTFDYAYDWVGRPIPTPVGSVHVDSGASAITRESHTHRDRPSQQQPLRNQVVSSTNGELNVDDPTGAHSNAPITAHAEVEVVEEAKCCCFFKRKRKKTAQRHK

SMILES: CC[C@@H]1[C@H](F)C(=O)N[C@@H]1COc1nccc2cc(C(N)=O)c(OC)cc12 [ZIMLOVISERTIB]
- microsomal CLint [1]: 25 µL/min/mg
- Papp A→B [2]: 96 nm/s
- logD [3]: 2
- inhibition at 3 µM (CYP1A2): < 5%
- inhibition at 3 µM (CYP2C8): < 5%
- inhibition at 3 µM (CYP3A4): < 5%
- solubility [4]: 0.062 mg/mL (≈ 172 µM)
- solubility [5]: 0.065 mg/mL (≈ 180 µM)
- half-life [6]: 1.1 h
- half-life [7]: 4 h
- half-life [8]: 6.2 h
- clearance (Rattus norvegicus [9]): 3.36 L/h/kg
- Vd [10]: 0.95 L/kg
- bioavailability [11]: 34 to 50%
- inhibition [12]: 100%
- inhibition [13]: > 70%
- inhibition [14]: > 70%
- inhibition [15]: > 50%
- inhibition [16]: > 50%
- inhibition [17]: > 50%
- inhibition [18]: > 50%
- inhibition at 100 µM (hERG (KCNH2)): 25%
- TDI (Cytochrome P450 2B6): Not Active
- TDI (Cytochrome P450 2C8): Not Active
- TDI (Cytochrome P450 2C19): Not Active
- inhibition in vivo at 0.3 mg/kg (Rattus norvegicus [19]): 12%
- inhibition in vivo at 1 mg/kg (Rattus norvegicus [20]): 52%
- inhibition in vivo at 3 mg/kg (Rattus norvegicus [21]): 60%
- inhibition (Rattus norvegicus [22]): Dose-dependent effect
- Cp(f) (Plasma): 7.7 nM
- IC50 [23]: 5.33 µM
